Experimental data as given in ChEMBL document CHEMBL1275546, “Use of gyrase resistance mutants to guide selection of 8-methoxy-quinazoline-2,4-diones” (2008).
Converted amounts (≈) assume the structure as drawn. The source made the active and inactive calls. The rule behind the calls is not given here.

Tests used:
Escherichia coli [1] = experiment: Ratio of MIC for Escherichia coli K-12 KD2932 harboring gyrB D426N mutant gene to MIC for Escherichia coli K-12 KD1397 harboring wild type gyrB gene; format: functional
Summary of the method: (§1)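 Isogenic E. coli K-12 tolC::Tn10 strains made by P1 transduction. Each grown in LB to mid-exponential phase, diluted to 10^{4-5} CFU/ml in LB tubes with drug, incubated overnight at 37°C. MIC = lowest concentration blocking visible growth. Ratio = mutant MIC divided by KD1397 (gyr+) MIC.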

Escherichia coli [2] = experiment: Ratio of MIC for Escherichia coli K-12 KD2934 harboring gyrB K447E mutant gene to MIC for Escherichia coli K-12 KD1397 harboring wild type gyrB gene; format: functional; summary of the method: as §1
Escherichia coli [3] = experiment: Bactericidal activity against wild type Escherichia coli K-12 KD1397 at 10 times MIC; format: functional
Summary of the method: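 Exponentially growing E. coli K-12 (tolC-deficient via Tn10, gyr+) in LB at 37°C was exposed to drug at 10× the MIC for the indicated times. Aliquots were diluted and plated on drug-free agar to count CFU. Survival is expressed as the fraction of CFU present when drug was added. MIC came from overnight broth tubes inoculated at 10^4-5 CFU/ml and read by eye.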

Escherichia coli [4] = experiment: Antibacterial activity against wild type Escherichia coli K-12 KD1397 harboring gyr gene; format: functional
Summary of the method: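 Broth MIC: E. coli K-12 tolC::Tn10 strain grown in LB to mid-exponential phase, diluted to 10^4-5 CFU/ml in tubes of LB containing drug, incubated overnight at 37°C; MIC = lowest concentration blocking visible growth.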

Escherichia coli [5] = experiment: Ratio of MIC for Escherichia coli K-12 KD2878 harboring gyrA A67S mutant gene to MIC for Escherichia coli K-12 KD1397 harboring wild type gyrA gene; format: functional; summary of the method: as §1
Escherichia coli [6] = experiment: Ratio of MIC for Escherichia coli K-12 KD2955 harboring gyrA D82A mutant gene to MIC for Escherichia coli K-12 KD1397 harboring wild type gyrA gene; format: functional; summary of the method: as §1
Escherichia coli [7] = experiment: Ratio of MIC for Escherichia coli K-12 KD2876 harboring gyrA S83W mutant gene to MIC for Escherichia coli K-12 KD1397 harboring wild type gyrA gene; format: functional; summary of the method: as §1
Escherichia coli [8] = experiment: Ratio of MIC for Escherichia coli K-12 KD2882 harboring gyrA G81C mutant gene to MIC for Escherichia coli K-12 KD1397 harboring wild type gyrA gene; format: functional; summary of the method: as §1
Escherichia coli [9] = experiment: Ratio of MIC for Escherichia coli K-12 KD2864 harboring gyrA A84P mutant gene to MIC for Escherichia coli K-12 KD1397 harboring wild type gyrA gene; format: functional; summary of the method: as §1
Escherichia coli [10] = experiment: Ratio of MIC for Escherichia coli K-12 KD2880 harboring gyrA D87Y mutant gene to MIC for Escherichia coli K-12 KD1397 harboring wild type gyrA gene; format: functional; summary of the method: as §1
Escherichia coli [11] = experiment: Ratio of MIC for Escherichia coli K-12 KD2866 harboring gyrA D87Y mutant gene to MIC for Escherichia coli K-12 KD1397 harboring wild type gyrA gene
Escherichia coli [12] = experiment: Ratio of MIC for Escherichia coli K-12 KD2862 harboring gyrA S83L mutant gene to MIC for Escherichia coli K-12 KD1397 harboring wild type gyrA gene; format: functional; summary of the method: as §1
Escherichia coli [13] = experiment: Ratio of MIC for Escherichia coli K-12 KD2884 harboring gyrA A106H mutant gene to MIC for Escherichia coli K-12 KD1397 harboring wild type gyrA gene; format: functional; summary of the method: as §1
Escherichia coli [14] = experiment: Bactericidal activity against wild type Escherichia coli K-12 KD1397 at 10 times MIC after 2 hrs; format: functional, organism-based
Summary of the method: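 Wild-type KD1397 (tolC-deficient), exponential-phase LB culture, exposed to drug at 10× MIC for timed intervals or for 2 h. Samples diluted and plated on drug-free agar for CFU counts. Survival given as fraction of CFU at drug addition.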

Escherichia coli [15] = experiment: Ratio of MIC for Escherichia coli K-12 KD2886 harboring gyrA A51V mutant gene to MIC for Escherichia coli K-12 KD1397 harboring wild type gyrA gene; format: functional; summary of the method: as §1
Escherichia coli [16] = experiment: Bactericidal activity against Escherichia coli K-12 KD2866 harboring gyrA D87Y mutant gene assessed as bacterial count at 10 times MIC; format: functional, organism-based
Escherichia coli [17] = experiment: Bactericidal activity against Escherichia coli K-12 […] harboring gyrA D87Y mutant gene assessed as bacterial count at 10 times MIC after 2 hrs; format: functional, organism-based

COc1c(N2C[C@@H]3CCCN[C@@H]3C2)c(F)cc2c(=O)[nH]c(=O)n(C3CC3)c12
Ratio (Escherichia coli [1]): 1
Ratio (Escherichia coli [2]): <1

COc1c(N2CC[C@H](N)C2)c(F)cc2c(=O)[nH]c(=O)n(C3CC3)c12
Ratio (Escherichia coli [1]): 1
Ratio (Escherichia coli [2]): <1

COc1c(N2C[C@@H]3CCCN[C@@H]3C2)c(F)cc2c(=O)c(C(=O)O)cn(C3CC3)c12 [MOXIFLOXACIN]
Ratio (Escherichia coli [1]): 2
Ratio (Escherichia coli [2]): <1

CCC1CN(c2c(F)cc3c(=O)c(C(=O)O)cn(C4CC4)c3c2OC)CCN1 (stereo not drawn)
Ratio (Escherichia coli [1]): 2
Activity (Escherichia coli [3]): Active
fold change (FC) (Escherichia coli [3]): 2
Ratio (Escherichia coli [2]): <1

COc1c(N2CC[C@H](N)C2)c(F)cc2c(=O)c(C(=O)O)cn(C3CC3)c12
Ratio (Escherichia coli [1]): 2
MIC (Escherichia coli [4]): 0.016 µg/mL (≈ 0.0443 µM)
Ratio (Escherichia coli [2]): >1

COc1c(N2C[C@@H]3CCCN[C@@H]3C2)c(F)cc2c(=O)n(N)c(=O)n(C3CC3)c12
Ratio (Escherichia coli [5]): 1
Ratio (Escherichia coli [6]): 1
Ratio (Escherichia coli [7]): 1
Ratio (Escherichia coli [1]): 1
Ratio (Escherichia coli [8]): 1
Ratio (Escherichia coli [9]): 1
Ratio (Escherichia coli [10]): 1
Ratio (Escherichia coli [11]): 1
Ratio (Escherichia coli [12]): 1
Ratio (Escherichia coli [13]): 1
Activity (Escherichia coli [14]): inactive
Ratio (Escherichia coli [15]): 1
Ratio (Escherichia coli [2]): <1

CCC1CN(c2c(F)cc3c(=O)[nH]c(=O)n(C4CC4)c3c2OC)CCN1 (stereo not drawn)
Ratio (Escherichia coli [1]): 1
Ratio (Escherichia coli [2]): <1

COc1c(N2CC[C@@H](CN)C2)c(F)cc2c(=O)[nH]c(=O)n(C3CC3)c12
Ratio (Escherichia coli [1]): <1
Ratio (Escherichia coli [2]): <1

CCC1CN(c2c(F)cc3c(=O)n(N)c(=O)n(C4CC4)c3c2OC)CCN1 (stereo not drawn)
Ratio (Escherichia coli [1]): 1
Ratio (Escherichia coli [2]): <1

COc1c(N2CC[C@H](N)C2)c(F)cc2c(=O)n(N)c(=O)n(C3CC3)c12
Ratio (Escherichia coli [5]): 1
Ratio (Escherichia coli [6]): 1
Ratio (Escherichia coli [7]): 1
Ratio (Escherichia coli [1]): 1
Ratio (Escherichia coli [8]): 1
Ratio (Escherichia coli [9]): 1
Ratio (Escherichia coli [10]): 1
Ratio (Escherichia coli [11]): 1
Ratio (Escherichia coli [12]): 1
Ratio (Escherichia coli [13]): 1
Ratio (Escherichia coli [15]): 1
Ratio (Escherichia coli [2]): <1

COc1c(N2CC[C@@H](CN)C2)c(F)cc2c(=O)c(C(=O)O)cn(C3CC3)c12
Ratio (Escherichia coli [1]): 2
MIC (Escherichia coli [4]): 0.004 µg/mL (≈ 0.0107 µM)
Ratio (Escherichia coli [2]): >1

COc1c(N2CC[C@@H](CN)C2)c(F)cc2c(=O)n(N)c(=O)n(C3CC3)c12
Ratio (Escherichia coli [5]): 1
Activity (Escherichia coli [16]): Active
Ratio (Escherichia coli [6]): 1
Ratio (Escherichia coli [7]): 1
Activity (Escherichia coli [17]): Active
Ratio (Escherichia coli [1]): <1
Activity (Escherichia coli [3]): Active
Ratio (Escherichia coli [8]): 1
Ratio (Escherichia coli [9]): 1
Ratio (Escherichia coli [10]): 1
Ratio (Escherichia coli [11]): 1
Ratio (Escherichia coli [12]): 1
Ratio (Escherichia coli [13]): 1
MIC (Escherichia coli [4]): 0.7 µg/mL (≈ 1.93 µM)
Ratio (Escherichia coli [15]): 1
Ratio (Escherichia coli [2]): <1
